Hits are enriched below; roughly 4.1% of the tested compounds scored in any of these assays.
ATG4B inh: inhibitors of human ATG4B cysteine protease; ATG4B cleavage of LC3-PLA2, NBD-HPC fluorescence, 1 h; inhibition, % at 8.33 µM; hit rate 0.51% among 340,000; in the data active = inhibition above about 40%
Target sequence (Q9Y4P1 whole entry, looked up): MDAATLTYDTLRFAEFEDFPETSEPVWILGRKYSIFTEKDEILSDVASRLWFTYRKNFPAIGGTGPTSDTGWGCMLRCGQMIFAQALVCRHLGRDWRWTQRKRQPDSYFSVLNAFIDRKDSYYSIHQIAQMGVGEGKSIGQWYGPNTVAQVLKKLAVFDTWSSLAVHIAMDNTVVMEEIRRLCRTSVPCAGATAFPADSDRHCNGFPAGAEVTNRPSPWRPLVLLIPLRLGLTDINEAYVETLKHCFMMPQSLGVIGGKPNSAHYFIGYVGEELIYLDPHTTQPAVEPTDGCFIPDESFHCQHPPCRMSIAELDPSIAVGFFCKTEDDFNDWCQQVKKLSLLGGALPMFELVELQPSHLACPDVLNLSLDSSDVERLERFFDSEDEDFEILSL
SMARCA2 activ: activators of SMARCA2 function | MG213 cells, MMTV-luciferase reporter, dexamethasone, overnight | activation, % at 9.1 µM | hit rate 1% among 370,000 | AID 652017; in the data active = activation above about 7.8%;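 note: 0% = vehicle wells and 100% = reference activator wells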
MC4R ag barr: agonists of human melanocortin 4 receptor (MC4R) beta-arrestin; P32245; activation, % at 8.9 µM; AID 540308; hit rate 0.98% among 360,000; U2OS MC4R beta-arrestin complementation, luminescence; percent of melanotan II response, DMSO zero;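 active = activation above a per-plate cutoff, the mean activation of sample wells on that plate plus 3 SD, cut at about 8% in these data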
MC4R antag cAMP: antagonists of human melanocortin 4 receptor (MC4R). MC4R-expressing cells, MTII-stimulated cAMP, LANCE TR-FRET. inhibition, % at 6.5 µM. hit rate 0.48% among 360,000;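 active = inhibition above its plate's cutoff, the mean of tested wells on that plate plus 3 SD, cut at about 29% in these data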;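 note: 0% = Melanotan II alone and 100% = Melanotan II plus saturating MCL0020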
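System: U2OS-MC4R stable cell line; Technique: Eu-cAMP/anti-cAMP TR-FRET, emission 671 nm; Repeats: single well per compound; Also added: Melanotan II; Dosing: one concentration, 6.5 µM nominal; Schedule: 30-min compound, 1-h challenge, 1-h detection, room temperature.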
MPTP inh: permeability transition pore inhibition; isolated mouse mitochondria, Ca2+ swelling absorbance, 30 min; inhibition, % at 10 µM; hit rate 1.4% among 360,000; AID 602449;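 active = inhibition of 50% or more, scaled per plate between neutral and stimulator controls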;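 note: 0% = DMSO wells given calcium and 100% = 1 mM EGTA wells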
The depositor's hits bear a star; / = no result shown.

SMILES	ATG4B inh	SMARCA2 activ	MC4R ag barr	MC4R antag cAMP	MPTP inh
Cc1ccc(S(=O)(=O)Nc2ccc3ccccc3c2[N+](=O)[O-])cc1	-11	-7	-1	2	26
COC(=O)[C@]12C[C@H](CC(=O)N3CCCC3)C(=O)N(Cc3cccc4ccccc34)C1=C[C@H](C(C)(C)C)O[C@@H]2C	/	-3	/	/	/
COc1ccc(NC(=O)CCC(=O)c2cccs2)cc1Cl	2	3	2	20	2
CCC(C)[C@H]1CNC(=S)N1CCc1cccc2ccccc12 (stereo not given in full)	-9	-2	1	2	1
NC(CCc1ccccc1)c1csc(NC(=O)Nc2cccc(C(F)(F)F)c2)n1 (stereo not given)	/	-4	8.8*	11	6
CC(=O)O[C@@H]1[C@H]2[C@@H](C[C@@H](C)[C@@H]3C=CC(=O)[C@@]13C)OC(=O)[C@@H]2C	1	-1	0	5	-1
O=C(c1ccccc1)c1cc(Cl)ccc1N1C(=O)C=CC1=O	-13	-2	-1	58*	-2
Cc1cc(-c2nnc3n2N=C(c2ccc(-c4ccccc4)cc2)CS3)n[nH]1	-27	-4	9.3*	13	-2
COc1c(O)cc2oc(-c3ccc(O)cc3)cc(=O)c2c1O	5	7	-1	-20	0
Cn1ncc2c(O/N=C(\N)c3ccc(C(C)(C)C)cc3)ncnc21	-22	/	36*	12	5
CCOC(=O)c1c(NC(=O)C(C)OC(=O)c2ccc(NC(=O)CC#N)cc2)sc2c1CCCC2 (stereo not given)	-13	-1	2	16	3
CC1CC1C(=O)N1CCC(Oc2cccnc2)CC1 (stereo not given)	/	1	/	/	/
Cc1cc(C(=O)Nc2sc3c(c2C#N)CCC(C)C3)cs1 (stereo not given)	-4	4	8.3*	1	1
COc1c(Cl)cc(Cl)cc1C(=O)Nc1ccc(NC(=O)c2cccs2)cc1	1	2	9.7*	22	0
Clc1cccc(Oc2ncc(CN3CCOCC3)s2)c1	-13	7.9*	-1	-1	2
O=C(Cn1c2[n+](c3ccc(C(F)(F)F)cc31)CCCCC2)Nc1ccc(Br)cc1	8	/	1	30*	10
CCCCC(=O)Nc1ccc(N2CCN(S(C)(=O)=O)CC2)cc1	-5	-1	2	-3	-2
Fc1cccc(Cn2ccc3ccc(-c4ccc5ccn(Cc6cccc(F)c6)c5c4)cc32)c1	/	-1	/	/	/
Nn1c(SCC(=O)Nc2ccc(OCc3ccccc3)cc2)nnc1-c1cc(-c2ccc(F)cc2)n[nH]1	/	-4	/	/	/
CN1[C@@H](Cc2ccccc2)COc2cccc(N3CCCC3)c2S1(=O)=O	/	5	/	/	/
Cn1cc(Cl)c(C(=O)Nc2nc3ccccc3s2)n1	-3	7.9*	-2	-3	0
COC(=O)[C@@H](Cc1ccccc1)N[C@H](/C=C/c1ccccc1)[C@@H](O)Cc1ccccc1	/	1	/	/	/
COc1ccc(/C=C/C(=O)NC(=S)NCCc2ccc(OC)c(OC)c2)cc1	-11	0	17*	-9	1
O=C(Nc1cc(Cl)cc(Cl)c1)c1ccc(Cn2c(=O)[nH]c3ccsc3c2=O)cc1	-8	/	20*	7	1
COc1ccc2[nH]c(O)c(N=NC(=O)c3ccc(NS(=O)(=O)c4cccs4)cc3)c2c1	-10	-1	9.0*	9	0
SMILES	ATG4B inh	SMARCA2 activ	MC4R ag barr	MC4R antag cAMP	MPTP inh
COC(=O)C1=C(C)N(Cc2ccccc2C(F)(F)F)C(=NCc2ccc(OC)cc2)NC1c1ccc(F)cc1 (stereo not given)	/	0	/	/	/
CC(=O)Nc1sc2c(c1C#N)CCC(C)C2 (stereo not given)	-6	-3	0	1	-1
CCOC(=O)c1ccc(-c2ccc3c(c2)CCC3)nc1C	7	7.9*	3	1	0
O=C(Cn1nnc(-c2ccncc2)n1)Nc1ccc(Cl)cc1	/	-6	/	/	/
COc1cccc(C(=O)N(c2ccc(C)cc2)C2C=CS(=O)(=O)C2)c1 (stereo not given)	9	7.9*	0	-6	1
COC[C@@H](O)[C@H]1OCc2cccc(OC)c2[C@@H]1/C=C/c1ccccc1	/	-3	/	/	/
CCn1cc(CN2CCC(C(=O)Nc3ccc(Oc4ccccc4F)cc3)CC2)c(C)n1	15	-2	-1	9	1
O=C(CN1CCOCC1)Nc1ncc(Cc2cccc(Cl)c2)s1	-2	-2	-3	2	0
CC(C)C[C@H]1CN(CCCC[C@@H]2CNC(=O)C(=O)N2CC2CCCCC2)C(=O)C(=O)N1CC1CCCCC1	/	-4	/	/	0
O=C(NCc1ccc(Cl)cc1)c1ccc(S(=O)(=O)N2CCCCC2)cc1	2	-4	9.4*	-2	1
CC1CCCCN1S(=O)(=O)c1cc2c(=O)nc3ccccn3c2cc1Cl (stereo not given)	/	-1	/	/	/
CC(/C=C1\SC(=S)N(CCCC(=O)Nc2ccc(C(=O)O)c(O)c2)C1=O)=C\c1ccccc1	41*	/	/	/	/
COc1ccc(OCC(=O)Nc2cc(S(=O)(=O)N3CCCCC3)ccc2OC)cc1	-1	-1	-3	1	-2
O=C(Nc1ccc2c(c1)OCCO2)C(CCc1ccccc1)N1CCC(Cc2ccccc2)CC1 (stereo not given)	/	3	/	/	4
COc1ccc(Cn2cc(COC(=O)NCCc3c[nH]c4ccccc34)nn2)cc1	/	-2	/	/	/
CC1C(=O)CC(c2ccccc2)N(C)C1c1ccccc1 (stereo not given)	2	5	9.1*	5	0
CCCCCCCCN1C(=O)[C@@H](CC(=O)NCC2CCCCC2)C[C@@]2(C(=O)OC)C1=C[C@H](C(C)(C)C)O[C@@H]2C	/	1	/	/	/
COCCCNCCCOc1ccc(C)cc1Br	-5	1	-2	-3	2
O=C1C(Cl)=C(NCCc2ccccc2)C(=O)N1CCc1ccccc1	23	7.9*	1	2	-2
Cc1ccc(SCCC(=O)Nc2ccccc2C(=O)NC2CCCCC2)cc1	6	-1	9.4*	-1	3
COc1ccc(OCC(=O)Nc2cc(S(=O)(=O)N3CCCC3)ccc2Cl)cc1	-7	1	9.0*	-2	-1
CCOc1ccc(N(CC(=O)NCc2ccc(F)cc2)C(=O)c2snc(C(N)=O)c2N)cc1	9	-2	13*	10	0
COc1cc(NC(=O)CSc2nc(C)cc(=O)[nH]2)cc(OC)c1	/	-6	/	/	/
COc1ccc(-c2csc(NC(=S)NC(=O)/C=C/c3ccco3)n2)cc1OC	24	0	9.1*	-20	-2
CCn1c(=O)n(CC(=O)N2CCOCC2)c(=O)c2ccccc21	/	-4	/	/	/
COc1cc(Cl)ccc1OCc1cc(C(=O)NCC(C)c2ccccc2)no1 (stereo not given)	-2	-2	-1	11	3
Cc1cc(O)cc(=O)n1-c1cccc([N+](=O)[O-])c1	/	-2	/	/	/
CCN(CC)S(=O)(=O)c1cc([N+](=O)[O-])ccc1NNC(=O)Nc1ccccc1OC	-11	-1	-3	14	3
Cc1cc(-c2n[nH]c(=S)n2-c2ccccc2)nn1C	5	7.9*	-2	19	1

Screening data (PubChem BioAssay)
